Laboratory results reported in ChEMBL document CHEMBL3877303 (J Med Chem, 2017).
Active and inactive are the calls of the source. The rule behind the calls is not given here.

Assays:
[1] = Half life in Sprague-Dawley rat at 10 mg/kg, po; type: ADME, organism-based; conditions: in vivo
In short: (§1)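 Male Sprague-Dawley rats aged six to eight weeks were fasted overnight and then dosed iv or orally. Blood (~0.2 mL) was drawn from the jugular vein into heparin and kept on ice. Sampling was at 1 min to 8 h for iv and 5 min to 24 h for oral. Plasma was separated by centrifugation at 2-8 °C and stored at -80 °C until analysis.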

KU812 cell line = assay: Induction of apoptosis in human KU812 cells assessed as cleavage of PARP at 0.1 to 3 uM by Western blot analysis; type: functional, cell-based
In short: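 Cells were treated with DMSO or serially diluted compound for the indicated periods. They were washed in ice-cold PBS and lysed in RIPA buffer with protease/phosphatase inhibitors, and protein was quantified by BCA. Lysates were resolved by SDS-PAGE, transferred to PVDF and blocked in 5% milk/TBST. Blots were probed for PARP and caspase-3, with β-actin as loading control, and detected by ECL.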

[2] = molecular target: T1, Mast/stem cell growth factor receptor Kit (Homo sapiens, UniProt P10721); assay: Inhibition of c-KIT mediated signaling pathways assessed as reduction in Stat3/5 phosphorylation at Y705/Y694 in human GISTT1 cells at 0.03 to 10 uM measured after 2 hrs by immunoblotting; type: cell-based
T1 sequence (P10721 whole entry): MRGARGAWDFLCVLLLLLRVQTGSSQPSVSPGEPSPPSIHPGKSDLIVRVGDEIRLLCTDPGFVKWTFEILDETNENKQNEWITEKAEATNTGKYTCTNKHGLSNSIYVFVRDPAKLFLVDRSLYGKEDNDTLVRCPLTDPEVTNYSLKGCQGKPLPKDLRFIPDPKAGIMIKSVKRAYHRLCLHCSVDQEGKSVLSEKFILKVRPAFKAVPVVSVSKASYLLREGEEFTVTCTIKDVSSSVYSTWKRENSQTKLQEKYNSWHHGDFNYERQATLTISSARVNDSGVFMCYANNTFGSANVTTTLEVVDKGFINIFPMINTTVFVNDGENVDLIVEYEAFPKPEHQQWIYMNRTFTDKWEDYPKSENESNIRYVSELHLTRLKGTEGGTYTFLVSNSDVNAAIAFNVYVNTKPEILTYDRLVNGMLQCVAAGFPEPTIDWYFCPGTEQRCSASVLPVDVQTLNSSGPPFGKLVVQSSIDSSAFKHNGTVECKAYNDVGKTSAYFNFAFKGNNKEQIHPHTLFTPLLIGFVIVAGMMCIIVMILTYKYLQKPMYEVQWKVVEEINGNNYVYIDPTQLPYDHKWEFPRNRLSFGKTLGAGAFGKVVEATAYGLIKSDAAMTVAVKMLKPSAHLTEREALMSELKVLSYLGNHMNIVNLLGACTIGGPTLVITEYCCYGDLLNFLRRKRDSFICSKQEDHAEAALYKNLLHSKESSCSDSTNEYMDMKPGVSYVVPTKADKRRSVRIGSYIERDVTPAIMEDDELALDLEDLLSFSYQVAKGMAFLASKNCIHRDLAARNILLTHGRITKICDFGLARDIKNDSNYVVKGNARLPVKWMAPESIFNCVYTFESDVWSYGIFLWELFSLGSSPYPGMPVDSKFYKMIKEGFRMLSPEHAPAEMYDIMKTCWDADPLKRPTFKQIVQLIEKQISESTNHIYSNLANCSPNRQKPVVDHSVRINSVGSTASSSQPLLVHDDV
In short: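 GIST-T1 cells treated with DMSO or serially diluted compound for 2 h. Cells lysed in RIPA buffer with protease/phosphatase inhibitors, protein quantified by BCA, SDS-PAGE, PVDF transfer, milk block, primary/secondary antibodies, ECL detection; beta-actin loading control.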

[3] = molecular target: Serine/threonine-protein kinase 10 (Homo sapiens) (UniProt O94804); assay: Inhibition of LOK (unknown origin) assessed as residual activity at 1 uM by KINOMEscan binding assay relative to control
Sequence of Serine/threonine-protein kinase 10 (Homo sapiens) (O94804 whole entry, looked up): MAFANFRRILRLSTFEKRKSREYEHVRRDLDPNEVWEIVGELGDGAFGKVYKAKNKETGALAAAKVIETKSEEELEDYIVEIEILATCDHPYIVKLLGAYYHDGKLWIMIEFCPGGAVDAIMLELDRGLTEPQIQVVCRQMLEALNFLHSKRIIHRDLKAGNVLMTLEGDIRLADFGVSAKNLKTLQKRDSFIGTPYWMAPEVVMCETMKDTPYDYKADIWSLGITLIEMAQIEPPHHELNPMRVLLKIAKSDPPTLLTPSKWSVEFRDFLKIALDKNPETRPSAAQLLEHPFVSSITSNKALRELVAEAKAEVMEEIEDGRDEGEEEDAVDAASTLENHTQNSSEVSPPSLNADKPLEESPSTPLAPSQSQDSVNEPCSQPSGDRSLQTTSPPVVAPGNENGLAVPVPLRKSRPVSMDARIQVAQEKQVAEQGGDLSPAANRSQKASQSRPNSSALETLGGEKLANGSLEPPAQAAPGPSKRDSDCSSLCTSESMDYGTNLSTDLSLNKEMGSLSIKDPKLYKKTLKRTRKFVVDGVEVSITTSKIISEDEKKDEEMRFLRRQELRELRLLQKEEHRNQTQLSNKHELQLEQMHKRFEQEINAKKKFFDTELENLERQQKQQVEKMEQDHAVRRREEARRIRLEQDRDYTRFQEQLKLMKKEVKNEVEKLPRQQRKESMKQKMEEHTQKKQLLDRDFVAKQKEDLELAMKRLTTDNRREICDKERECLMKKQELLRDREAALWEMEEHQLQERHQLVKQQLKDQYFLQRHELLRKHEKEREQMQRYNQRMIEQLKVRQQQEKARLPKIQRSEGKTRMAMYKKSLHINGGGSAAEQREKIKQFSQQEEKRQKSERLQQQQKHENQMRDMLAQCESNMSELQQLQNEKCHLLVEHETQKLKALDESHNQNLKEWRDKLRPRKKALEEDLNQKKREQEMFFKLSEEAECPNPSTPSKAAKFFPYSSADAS

K562 = assay: Antiproliferative activity against human K562 cells xenografted in nu/nu mouse administered daily via oral gavage measured 28 days post compound treatment by Ki-67 staining based assay; type: functional, cell-based
In short: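 K562 xenograft tumors were taken after daily oral dosing. Tissue was fixed in 10% neutral-buffered formalin, paraffin-embedded and cut into 6-micron sections. […] Detection used DAB with a hematoxylin counterstain.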

[4] = molecular target: BCR/ABL p210 fusion protein (Homo sapiens, UniProt A1Z199); assay: Inhibition of BCR/ABL p210 fusion protein autophosphorylation at Y245 in human […] cells at 0.01 to 3 uM measured after 2 hrs by immunoblotting; type: cell-based
Sequence of BCR/ABL p210 fusion protein (A1Z199 1-97): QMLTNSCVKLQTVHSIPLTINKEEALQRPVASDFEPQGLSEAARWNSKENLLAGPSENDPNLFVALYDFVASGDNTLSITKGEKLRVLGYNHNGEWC
In short: (§2)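 After an ice-cold PBS wash, cells were lysed in RIPA buffer (50 mM Tris pH 8.0) with protease and phosphatase inhibitors, and protein was quantified by BCA. Lysates were run on SDS-PAGE, transferred to PVDF and blocked in 5% milk/TBST. Phospho- and total proteins were probed by immunoblot with ECL detection; β-actin served as loading control.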

[5] = molecular target: T1, Mast/stem cell growth factor receptor Kit; assay: Inhibition of c-KIT autophosphorylation at Y719 in human GISTT1 cells at 0.03 to 10 uM measured after 2 hrs by immunoblotting; type: cell-based; in short: as §2
[6] = molecular target: Epithelial discoidin domain-containing receptor 1 (Homo sapiens, UniProt Q08345); assay: Inhibition of human GST-tagged DDR1 cytoplasmic domain expressed in baculovirus expression system assessed as residual activity at 1 uM by KINOMEscan binding assay relative to control
Sequence of Epithelial discoidin domain-containing receptor 1 (Q08345 whole entry, the tested form may be a part): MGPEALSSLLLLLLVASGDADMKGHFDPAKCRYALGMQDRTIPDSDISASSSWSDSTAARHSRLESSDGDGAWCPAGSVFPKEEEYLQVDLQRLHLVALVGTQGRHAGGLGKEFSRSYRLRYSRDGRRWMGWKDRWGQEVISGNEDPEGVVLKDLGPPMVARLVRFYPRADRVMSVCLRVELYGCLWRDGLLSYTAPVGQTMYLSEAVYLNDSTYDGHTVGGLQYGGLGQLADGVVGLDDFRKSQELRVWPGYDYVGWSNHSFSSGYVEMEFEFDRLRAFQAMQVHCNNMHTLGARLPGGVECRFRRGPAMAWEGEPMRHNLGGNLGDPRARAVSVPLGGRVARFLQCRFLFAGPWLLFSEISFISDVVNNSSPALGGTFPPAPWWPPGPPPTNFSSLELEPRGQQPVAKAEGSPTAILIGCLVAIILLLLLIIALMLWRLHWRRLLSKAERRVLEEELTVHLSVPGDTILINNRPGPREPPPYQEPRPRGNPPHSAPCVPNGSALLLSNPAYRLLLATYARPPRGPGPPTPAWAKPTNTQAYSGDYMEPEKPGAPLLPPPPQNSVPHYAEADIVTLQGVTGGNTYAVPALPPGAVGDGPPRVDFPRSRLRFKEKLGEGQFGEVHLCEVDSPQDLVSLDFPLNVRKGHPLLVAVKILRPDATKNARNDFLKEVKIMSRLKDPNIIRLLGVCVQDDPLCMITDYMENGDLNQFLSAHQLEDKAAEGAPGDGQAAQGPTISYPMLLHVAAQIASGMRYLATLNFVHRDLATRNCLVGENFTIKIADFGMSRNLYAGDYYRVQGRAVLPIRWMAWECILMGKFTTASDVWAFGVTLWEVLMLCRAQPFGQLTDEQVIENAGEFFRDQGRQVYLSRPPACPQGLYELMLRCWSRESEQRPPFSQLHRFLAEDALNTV

[7] = Oral bioavailability in Sprague-Dawley rat at 10 mg/kg; type: ADME, organism-based; conditions: in vivo
In short: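 Male Sprague-Dawley rats, 6-8 weeks old, fasted overnight, dosed iv or po. Jugular vein blood (~0.2 mL, heparin) sampled at 1 min to 8 h (iv) or 5 min to 24 h (po). Plasma separated by centrifugation at 2-8 °C and stored at -80 °C before analysis.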

MEG-01 = assay: Induction of apoptosis in human MEG01 cells assessed as increase in cleaved caspase-3 level at 0.1 to 3 uM by Western blot analysis; type: functional, cell-based
[8] = molecular target: T1, Mast/stem cell growth factor receptor Kit; assay: Inhibition of c-KIT mediated signaling pathways assessed as reduction in S6 phosphorylation at S235/236 in human GIST882 cells at 0.03 to 10 uM measured after 2 hrs by immunoblotting; type: cell-based; in short: as §2
[9] = Cmax in Sprague-Dawley rat at 10 mg/kg, po; type: ADME, organism-based; set-up: dose 10 mg/kg, route oral; conditions: in vivo; in short: as §1
[10] = molecular target: T1, Mast/stem cell growth factor receptor Kit; assay: Inhibition of recombinant C-terminal polyhistidine-tagged human c-KIT expressed in mammalian expression system using Tyr 06 peptide as substrate measured after 1hr by FRET based Z'Lyte assay
[11] = Cell cycle arrest in human GIST882 cells assessed as accumulation at G0/G1 phase at 1 uM after 48 hrs by propidium iodide/RNase staining based flow cytometry; type: functional
In short: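 Cells were exposed to serially diluted compound, then fixed in cold 70% ethanol overnight at -20 °C. They were stained with PI/RNase buffer for DNA-content cell-cycle analysis.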

[12] = molecular target: T1, Mast/stem cell growth factor receptor Kit; conditions: GISTT1, 1 uM
[13] = molecular target: T1, Mast/stem cell growth factor receptor Kit; conditions: GISTT1, 1 uM; remark: listed apart in the source

Row | half-life [1] [h] | inhibition [2] | Activity [3] [%] | inhibition [4] | inhibition [5] | Activity [6] [%] | bioavailability [7] [%] | inhibition [8] | Cmax [9] [ng/mL] | IC50 [10] [µM] | inhibition [12] | inhibition [13] | Compound | Activity (KU812 cell line) | Activity (K562) | Activity (MEG-01) | Activity [11]
1 | 2.83 | Active | 0.6 | Active | Active | 0.35 | 47.5 | Active | 223 | 0.075 |  |  | Cc1ccc(C(=O)N2CCC(Oc3cc(NC(=O)c4ccc(CN5CCN(C)CC5)c(C(F)(F)F)c4)ccc3C)CC2)cn1 | Active | Dose-dependent effect | Active | 
2 |  |  |  |  |  |  |  |  |  |  | Active | Active | Cc1ccc(NC(=O)c2ccc(CN3CCN(C)CC3)cc2)cc1Nc1nccc(-c2cccnc2)n1 [IMATINIB] |  |  |  | Active
